Our source for the zone of inhibition values is ChEMBL document CHEMBL1156002, “Synthesis, Raman, FT-IR, NMR spectroscopic characterization, antimicrobial activity, cytotoxicity and DNA binding of new mixed aza-oxo-thia macrocyclic compounds” (2009).

Common to all, as to format: functional
The subject of assay [1] is Mycolicibacterium smegmatis. Briefly: Antibacterial activity against Mycobacterium smegmatis CCM 2067 at 10 ug after 24 hrs by agar disk diffusion assay. Particulars: CCM 2067, 24 h, read-out: IZ. The essentials: (§1)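 Disk diffusion with sterile 6 mm discs loaded with DMSO solutions of the test agents and placed on inoculated agar. Bacteria were pre-grown in Nutrient Broth at 30 °C for 24 h, and plates were incubated at 35 °C for 24 h. Each plate carried a reference antibiotic disc matched to the organism, and a DMSO-only solvent control was run.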
(In general: A growth-free zone around the sample is the usual read-out of agar diffusion tests.)

For another assay, the system named is Pseudomonas aeruginosa. Briefly: Antibacterial activity against Pseudomonas aeruginosa ATCC 27853 at 10 ug after 24 hrs by agar disk diffusion assay. Particulars: ATCC 27853, 24 h, read-out: IZ. The essentials: as §1
Another assay concerns Micrococcus luteus. Briefly: Antibacterial activity against Micrococcus luteus La 2971 at 10 ug after 24 hrs by agar disk diffusion assay. The settings on record: La 2971, 24 h, read-out: IZ. The essentials: as §1
The subject of the next assay is Proteus vulgaris. Briefly: Antibacterial activity against Proteus vulgaris ATCC 8427 at 10 ug after 24 hrs by agar disk diffusion assay. The settings on record: ATCC 8427, 24 h, read-out: IZ. The essentials:
as §1

The subject of a further assay is Staphylococcus aureus. Briefly: Antibacterial activity against Staphylococcus aureus ATCC 6538 at 10 ug after 24 hrs by agar disk diffusion assay. The settings on record: ATCC 6538, 24 h, read-out: IZ. The essentials: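 Sterile 6 mm paper discs were loaded with ligand solution freshly prepared in DMSO and placed on inoculated agar. The inoculum came from broth cultures: bacteria in Nutrient Broth at 30 °C for 24 h, yeasts in Malt Extract Broth for 48 h. Plates were incubated at 35 °C for 24 h (bacteria) or 25 °C for 72 h (yeasts). A DMSO solvent control and a reference antibiotic disc were included on each plate.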

The test system of a further assay is Listeria monocytogenes. Briefly: Antibacterial activity against Listeria monocytogenes ATCC 15313 at 10 ug after 24 hrs by agar disk diffusion assay. The settings on record: ATCC 15313, 24 h, read-out: IZ. The essentials:
as §1

Another assay relates to Escherichia coli. Briefly: Antibacterial activity against Escherichia coli ATCC 11230 at 10 ug after 24 hrs by agar disk diffusion assay. Particulars: ATCC 11230, 24 h, read-out: IZ. The essentials:
as §1

In the next assay the test system is Klebsiella pneumoniae. Description: Antibacterial activity against Klebsiella pneumoniae UC57 at 10 ug after 24 hrs by agar disk diffusion assay. The settings on record: UC57, 24 h, read-out: IZ. The essentials: as §1
In a further assay the test system is Bacillus cereus. Briefly: Antibacterial activity against Bacillus cereus ATCC 7064 at 10 ug after 24 hrs by agar disk diffusion assay. Particulars: ATCC 7064, 24 h, read-out: IZ. The essentials: as §1

Consider `CC1(C)S[C@@H]2[C@H](NC(=O)[C@H](N)c3ccccc3)C(=O)N2[C@H]1C(=O)O` [AMPICILLIN], for which the zone of inhibition at 10 µg/disc in [1] turned out to be 21 mm; in the assay on Pseudomonas aeruginosa, 32 mm; in the assay on Micrococcus luteus, 16 mm; with Proteus vulgaris, 12 mm; in the assay on Staphylococcus aureus it was 16 mm; in the assay on Listeria monocytogenes it was 12 mm. The results for the zone of inhibition at 10 µg/disc with Escherichia coli, with Klebsiella pneumoniae and in the assay with Bacillus cereus were 12 mm, 14 mm and 10 mm, respectively.
